Source: PubChem BioAssay
Apaf1 inhib: human Apaf-1 inhibition | reconstituted apoptosome caspase-3 activity, DEVD-Rh110 fluorescence | actives 0.71% (n = 330,000) | inhibition, % at 20 µM | O14727; active = inhibition of at least 40% at 20 µM;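 also: plate controls were DMSO wells for no effect and DEVD-CHO caspase inhibitor wells for full effect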
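Assay system: Apoptosome proteins | Medium: pH 7.5 Hepes buffer with CHAPS, BSA, DTT | Also added: Cytochrome c and DEVD-Rh110 substrate | Times: 30 min plus 50 min, RT | Detection: Rhodamine 110 fluorescence at Ex 480/Em 540 nm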
MEKK3 PB1 HTS: modulators (inhibitors or enhancers) of MEK5 binding to human MEKK3 PB1 domain. Q99759. bead-based flow cytometry, Alexa488-MEK5 binding to MEKK3; actives lie on both sides; 0 = blocked by unlabeled MEK5, 100 = vehicle. binding response (% of control), % at 10 µM. actives 1.4% (n = 290,000);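 active = binding response more than 3 SD above or below the average of its plate-row segment, actives on both sides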;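 also: Alexa488 bead fluorescence after subtracting the streptavidin-only scavenger bead signal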
MEKK2 WT-MEK5: raises or lowers MEK5 binding to wildtype human MEKK2 PB1 domain; bead flow cytometry, Alexa488-MEK5 binding to MEKK2 WT; actives lie on both sides; binding response (% of control), % at 10 µM; actives 1.1% (n = 290,000); AID 1531; in the data active = binding response below about 67% or above about 130%
MEKK2mut PB1 HTS: signal of MEK5 binding to mutant human MEKK2 PB1 domain. bead flow cytometry, Alexa488-MEK5 binding to MEKK2 mutant. percent response, % at 10 µM. actives 0.35% (n = 290,000); in the data active = percent response above about 24%, passing the limit was not always enough
UBC13 inh: inhibitors of human UBC13 polyubiquitin chain formation. P61088. AID 485273. inhibition, % at 20 µM. actives 0.47% (n = 330,000). TR-FRET; in the data active = inhibition above about 45%, passing the limit was not always enough
Casp3 counter: counter-screen for UBC13 inhibitors: human caspase-3 inhibition | actives 4% (n = 1,400) | inhibition, % at 20 µM | Recombinant caspase-3, Caspase-Glo 3/7 luminescence, 60 min | AID 488856 | shares compounds with UBC13 inh;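 active = mean inhibition across replicates above about 26%, limit read from the data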;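 also: plate controls were DMSO with caspase-3 for no effect and DMSO wells lacking enzyme for full effect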
UBC13 conf: confirmation of human UBC13 polyubiquitin inhibitors | shares compounds with UBC13 inh | inhibition, % at 10 µM | UBC13 polyubiquitination, TR-FRET, biochemical | actives 68% (n = 1,400); in the data active = inhibition above about 45%
* = called active by the depositor. Hits are enriched below; roughly 2.9% of the tested compounds scored in any of these assays.

How did CC1(CCc2ccccc2)NC(=O)N(CC(=O)Nc2ccc3c(c2)OCCO3)C1=O (centres undefined) do in these assays?
Apaf1 inhib: 6; MEKK3 PB1 HTS: 97; MEKK2 WT-MEK5: 95; MEKK2mut PB1 HTS: -2; UBC13 inh: 3

How did CCOC(=O)c1c(-c2ccccc2)oc2ccc(OCC(O)CN(C)C)cc12 (centres undefined) do in these assays?
Apaf1 inhib: 19; MEKK3 PB1 HTS: 107; MEKK2 WT-MEK5: 162*; MEKK2mut PB1 HTS: 25*; UBC13 inh: 47*; Casp3 counter: -4; UBC13 conf: 52*

Results for O=C(Nc1ccc(F)cc1)c1cccnn1 ?
Apaf1 inhib: 1; MEKK3 PB1 HTS: 103; MEKK2 WT-MEK5: 101; MEKK2mut PB1 HTS: 6; UBC13 inh: 0

What do the screens show for `O=C1/C(=N\S(=O)(=O)c2cccs2)C([n+]2cccc(Cc3ccccc3)c2)=C([O-])c2ccccc21`?
Apaf1 inhib: 34; MEKK3 PB1 HTS: 102; MEKK2 WT-MEK5: 100; MEKK2mut PB1 HTS: 23; UBC13 inh: -105

How did CCSc1nc(-c2ccccc2)c2cc(Cl)ccc2n1 do in these assays?
Apaf1 inhib: 7; MEKK3 PB1 HTS: 104; MEKK2 WT-MEK5: 96; MEKK2mut PB1 HTS: -1; UBC13 inh: 49*; Casp3 counter: -3; UBC13 conf: inconclusive

Results for Cc1occc1C(=O)NNC1=CC(=O)CC(C)(C)C1 ?
Apaf1 inhib: 0; MEKK3 PB1 HTS: 103; MEKK2 WT-MEK5: 102; MEKK2mut PB1 HTS: -2; UBC13 inh: 8

Results for Cc1ccc(C(=O)NNC(=O)c2nn(-c3ccc(F)cc3)ccc2=O)cc1 ?
Apaf1 inhib: -8; MEKK3 PB1 HTS: 93; MEKK2 WT-MEK5: 95; MEKK2mut PB1 HTS: -5; UBC13 inh: 77*; Casp3 counter: -6; UBC13 conf: 96*

How did Cc1onc(-c2ccccc2)c1-c1ccnc(N)n1 do in these assays?
Apaf1 inhib: -9; MEKK3 PB1 HTS: 95; MEKK2 WT-MEK5: 105; MEKK2mut PB1 HTS: -11; UBC13 inh: 6

What do the screens show for `CC(C)CC(C(=O)NC1CCCC1)N(Cc1ccc2c(c1)OCO2)C(=O)c1snc(C(N)=O)c1N` (centres undefined)?
Apaf1 inhib: 22; MEKK3 PB1 HTS: 97; MEKK2 WT-MEK5: 85; MEKK2mut PB1 HTS: 1; UBC13 inh: 46*; Casp3 counter: -1; UBC13 conf: 38

Results for CCc1ccc(Nc2n[n+](-c3ccccc3)c(-c3c(Cl)cccc3Cl)s2)cc1 ?
Apaf1 inhib: 44*; MEKK3 PB1 HTS: 105; MEKK2 WT-MEK5: 133; MEKK2mut PB1 HTS: 9; UBC13 inh: 46*; Casp3 counter: -3; UBC13 conf: 32

Results for Cc1ccc(N2CCN(C(=O)c3cc(-c4ccc(F)cc4)[nH]c3C)CC2C)cc1 (centres undefined) ?
Apaf1 inhib: 20; MEKK3 PB1 HTS: 100; MEKK2 WT-MEK5: 99; MEKK2mut PB1 HTS: -4; UBC13 inh: 0

What do the screens show for `CCOC(=O)Cc1cc(=O)[nH]c(Nc2nc3ccccc3o2)n1`?
Apaf1 inhib: -7; MEKK3 PB1 HTS: 101; MEKK2 WT-MEK5: 108; MEKK2mut PB1 HTS: 5; UBC13 inh: 82*; Casp3 counter: 45*; UBC13 conf: 93*

Results for COc1ccc(-c2cc3ccccc3s2)cc1[C@H]1[C@H]2C=CC[C@@H](C)[C@@H]2C(=O)N1Cc1ccccc1 ?
Apaf1 inhib: 1; MEKK3 PB1 HTS: 96; MEKK2 WT-MEK5: 93; MEKK2mut PB1 HTS: -4; UBC13 inh: 48*; Casp3 counter: 60*; UBC13 conf: 34

What do the screens show for `Cn1c(=O)c2c(ncn2Cc2ccccc2)n(C)c1=O`?
Apaf1 inhib: -9; MEKK3 PB1 HTS: 98; MEKK2 WT-MEK5: 100; MEKK2mut PB1 HTS: 2; UBC13 inh: 50*; Casp3 counter: -2; UBC13 conf: 30

How did COCCn1nnnc1CN(Cc1cccnc1)Cc1cc2cc(OC)ccc2[nH]c1=O do in these assays?
MEKK3 PB1 HTS: 102; MEKK2 WT-MEK5: 103; MEKK2mut PB1 HTS: 2

Results for COc1cccc(N2CC(NS(=O)(=O)c3ccc4ccccc4c3)CC2=O)c1 (centres undefined) ?
Apaf1 inhib: 19; UBC13 inh: 2

How did COC(=O)[C@H](CC(C)C)N(Cc1ccccc1)S(=O)(=O)N(Cc1ccc(OC)cc1)[C@@H](CC(C)C)C(=O)OC do in these assays?
Apaf1 inhib: 16; UBC13 inh: 6

What do the screens show for `O=C(COc1ccccc1)N1CCN=C1SCc1cccnc1`?
Apaf1 inhib: 3; MEKK3 PB1 HTS: 113; MEKK2 WT-MEK5: 117; MEKK2mut PB1 HTS: 6; UBC13 inh: -6

Results for C#CCOCCOCCOCCNc1nc(N2CCN(C(=O)[C@H](CCCN=C(N)N)n3cc(C(N)[C@@H](C)CC)nn3)CC2)nc(N2CCN(C(=O)[C@H](CC(N)=O)n3cc([C@@H](N)CC(N)=O)nn3)CC2)n1 (some centres undefined) ?
Apaf1 inhib: 33; UBC13 inh: 64*; Casp3 counter: 2; UBC13 conf: 51*

What do the screens show for `CCOC(=O)C1=C(NC(=S)NC(=O)c2ccccc2)c2ccccc2CC1C(C)C` (centres undefined)?
Apaf1 inhib: 21; MEKK3 PB1 HTS: 104; MEKK2 WT-MEK5: 97; MEKK2mut PB1 HTS: -4; UBC13 inh: -1

How did CC(C)CCN1CCNC(=O)C1CC(=O)N(C)CCCN1CCOCC1 (centres undefined) do in these assays?
Apaf1 inhib: -8; MEKK3 PB1 HTS: 103; MEKK2 WT-MEK5: 106; MEKK2mut PB1 HTS: 3; UBC13 inh: -9

What do the screens show for `O=C(CCC(=O)N(CC(=O)NC1CCCC1)C1CCCC1)Nc1ccccn1`?
Apaf1 inhib: -1; MEKK3 PB1 HTS: 103; MEKK2 WT-MEK5: 100; MEKK2mut PB1 HTS: -1; UBC13 inh: -3

How did CN(Cc1nccn1C)C(=O)C1CCC(=O)N(CCc2ccc(Cl)cc2)C1 (centres undefined) do in these assays?
Apaf1 inhib: 9; MEKK3 PB1 HTS: 101; MEKK2 WT-MEK5: 105; MEKK2mut PB1 HTS: 6; UBC13 inh: 0

Results for O=C(Nc1ccc2nc(-c3ccco3)c(-c3ccco3)nc2c1)N1CCN(c2ccccn2)CC1 ?
Apaf1 inhib: 13; MEKK3 PB1 HTS: 100; MEKK2 WT-MEK5: 91; MEKK2mut PB1 HTS: 2; UBC13 inh: 11

Results for Cc1c(CCOC(=O)CC23CC4CC(CC(C4)C2)C3)sc[n+]1CC(=O)c1ccccc1 ?
Apaf1 inhib: 34; MEKK3 PB1 HTS: 115; MEKK2 WT-MEK5: 139*; MEKK2mut PB1 HTS: 2; UBC13 inh: 47*; Casp3 counter: -3; UBC13 conf: 52*

Results for Cn1c(SCC(=O)c2ccccc2)ncc(C(=O)Nc2ccccc2)c1=O ?
Apaf1 inhib: 6; UBC13 inh: 57*; Casp3 counter: 95*; UBC13 conf: 53*
